Assay outcomes: PubChem BioAssay, several laboratories
Tb hexokinase: T. brucei hexokinase 1 inhibition. hit rate 0.11% among 220,000. AID 1430. recombinant TbHK1, G6PDH-coupled NADH A340. inhibition, % at 10 µM;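 active means inhibition of 50% or more in the single-dose primary screen; inactive means inhibition below 50%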
RanGTP-Imp inh: inhibitors of RanGTP-importin-beta interaction, primary screen, biochemical, FRET, CFP-Ran, YFP-importin-beta, homogeneous; hit rate 1.1% among 300,000; cell-free CFP-Ran/YFP-importin-beta FRET ratio; inhibition, % (test concentration not listed); AID 2216;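 active means more than half of the replicate wells show a fall in the fluorescence ratio signal beyond about 16%, limit read from the data, passing the limit was not always enough; inconclusive means exactly half of the replicate wells pass the set limit; inactive means fewer than half of replicates pass the limit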;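 further: 0% = DMSO wells and 100% = Ran loaded with GDP instead of GTP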
Runt-SMMHC FRET: blocks binding of human RUNX1 Runt domain to CBFb-SMMHC. Cerulean-Runt/Venus-CBFb-SMMHC FRET ratio 530/480, 1 h. Q01196+Q13951. inhibition, % at 20 µM. hit rate 0.74% among 220,000;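 active means mean inhibition across duplicate retests at 20 µM reaching about 50%, limit read from the data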;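 further: 0% = DMSO wells and 100% = wells with excess untagged CBFb-SMMHC; inhibitors lower the FRET ratio by blocking Runt binding to CBFb-SMMHC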
Runt-CBFb FRET: Runt domain-CBFb interaction inhibition | Q01196+Q13951 | Cerulean-Runt/Venus-CBFb FRET ratio 530/480, 1 h | inhibition, % at 20 µM | hit rate 0.46% among 220,000 | AID 1496;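 active means inhibition over about 50% at 20 µM in the single-dose screen, limit read from the data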;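 further: 0% = DMSO wells and 100% = excess unlabeled CBFb competitor control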
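Reagent – Venus-CBFb binding partner, 100 nM · Assay system – Cerulean-tagged RUNX1 Runt domain (FRET donor) fusion protein · Input – 100 nM per protein · Incubation – two 1 h room-temperature incubations shielded from light · Measured by – FRET fluorescence · Medium – Tris buffer pH 7.5 with salts and BSA · Benchmarks – unlabeled CBFb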
Hck Nef HTS: inhibitors of human Hck kinase activated by Nef; Recombinant Hck-YEEI plus Nef, Z-Lyte FRET kinase assay; inhibition, % at 20 µM; hit rate 0.68% among 220,000;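 active means Hck-Nef kinase inhibition above about 50%, limit read from the data; inactive means inhibition below that limit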;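 further: 0% = DMSO with Hck plus Nef and 100% = Hck alone without Nef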
Target sequence (P08631 whole entry, looked up): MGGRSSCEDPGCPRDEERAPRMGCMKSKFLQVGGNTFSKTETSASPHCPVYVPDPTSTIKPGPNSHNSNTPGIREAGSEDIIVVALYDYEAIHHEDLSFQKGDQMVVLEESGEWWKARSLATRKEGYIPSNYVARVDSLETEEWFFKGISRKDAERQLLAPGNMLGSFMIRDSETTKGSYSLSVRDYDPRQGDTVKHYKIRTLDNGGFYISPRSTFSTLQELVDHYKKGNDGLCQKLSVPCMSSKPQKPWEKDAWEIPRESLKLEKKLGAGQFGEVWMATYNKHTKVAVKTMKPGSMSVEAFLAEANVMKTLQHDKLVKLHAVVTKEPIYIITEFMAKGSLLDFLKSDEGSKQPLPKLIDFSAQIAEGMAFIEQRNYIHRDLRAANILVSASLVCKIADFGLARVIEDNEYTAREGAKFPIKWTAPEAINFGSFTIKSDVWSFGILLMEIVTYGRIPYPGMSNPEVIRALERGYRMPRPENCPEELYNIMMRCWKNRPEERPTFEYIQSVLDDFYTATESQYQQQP
The depositor's hits bear a star; ? = inconclusive; / = not tested or not shown; + = active, no number. A selection: hits, their analogues and other compounds. The true share with any hit is near 1.9%.

SMILES | Tb hexokinase | RanGTP-Imp inh | Runt-SMMHC FRET | Runt-CBFb FRET | Hck Nef HTS
O=C(NCc1ccccc1)C(c1cccnc1)N(C(=O)c1csnn1)c1ccccc1 (centres undefined) | / | 7 | / | / | /
N=c1oc2cc(O)ccc2cc1C(=O)Nc1ccccn1 | 0 | / | 87* | 20 | 115*
CCCNC(=S)Nc1ccc2nc(-c3ccccn3)c(-c3ccccn3)nc2c1 | -14 | 28* | -23 | / | 1
Cc1ccc(Cn2c(=N)c(C(=O)NCC3CCCO3)cc3c(=O)n4cccc(C)c4nc32)cc1 (centres undefined) | / | -3 | / | / | /
Cc1nc(Oc2ccccc2)c2ccccc2n1 | 37 | 6 | 0 | 0 | 4
O=C(NCc1ccccc1)C(c1ccncc1)N(C(=O)c1ccccn1)c1ccccc1 (centres undefined) | / | -3 | / | / | /
Cc1ccc(C)c(S(=O)(=O)N2CCN(C(=O)CCC(=O)c3cc(C)sc3C)CC2)c1 | / | 1 | / | / | /
CN(Cc1ccccc1)C(=O)Cn1cccc1C(=O)c1ccccc1 | -3 | 70* | 3 | 1 | -15
Cc1cccn2c(=O)c3cc(C(=O)NCCCN4CCCC4=O)n(C)c3nc12 | -17 | 1 | 6 | 0 | 42
CCC1=[N+](CC(=O)c2ccc(C)cc2)CCn2c(C)ccc21 | -96 | 44* | -15 | -4 | 2
CCn1c(=N)c(C(=O)NCc2cccnc2)cc2c(=O)n3cccc(C)c3nc21 | / | / | 61* | 18 | /
COC(=O)c1ccc(NC(=O)C(=O)N2CCN(C(=S)Nc3cccc(C)c3C)CC2)cc1 | 15 | ? | 5 | -2 | 0
N=c1c(C(=O)NCC2CCCO2)cc2c(=O)n3ccccc3nc2n1Cc1ccccc1 (centres undefined) | / | 180* | / | / | /
COC(=O)C1=C(C)NC2=C(C(=O)CCC2)C1c1ccsc1 (centres undefined) | -10 | -1 | 5 | 1 | 17
CN1CCN(c2nc3ccccc3nc2C(C#N)C(=O)OC2CCCCC2)CC1 (centres undefined) | 1 | 15* | 2 | 0 | -4
COc1ccc(/C(C)=N/NC(=S)NCCc2ccccc2)c(O)c1 | / | 0 | / | / | /
C/C(=N/NC(=O)c1ccncc1)c1cc2ccc(O)cc2oc1=O | -11 | / | 63* | 19 | 5
CC(=O)Nc1ccc(S(=O)(=O)NC2CC(=O)N(c3ccc(C)c(C)c3)C2)cc1 (centres undefined) | / | -3 | / | / | /
CC(C)(C)c1ccc(C(=O)Nc2cccc3c(=O)[nH][nH]c(=O)c23)cc1 | 4 | 39* | 78 | 4 | -4
CCN(CC)CCN1C2=C(C(=O)CC(C)(C)C2)C(c2cccc(F)c2)C2=C1CC(C)(C)CC2=O | -5 | 96* | 86* | 83* | 37
Cc1ccc(Cn2c(=N)c(C(=O)NC3CCCCC3)cc3c(=O)n4ccccc4nc32)cc1 | / | 161* | / | / | /
CC(C)N1CCc2c(sc(NC(=O)Cc3ccccc3)c2C(N)=O)C1 | / | 140* | / | / | /
Cc1nn(-c2ccccc2)c2sc(C(=O)NNC(=O)COc3ccccc3)cc12 | -2 | 1 | 128 | 121* | 12
Cc1cccc(N2CC(C(=O)Nc3ccc4c(c3)OCCO4)CC2=O)c1C (centres undefined) | / | -1 | / | / | /
CCOc1ccc(C2C(C#N)=C(N)SC(N)=C2C#N)cc1OC | -13 | 26* | -7 | 6 | 6
SMILES | Tb hexokinase | RanGTP-Imp inh | Runt-SMMHC FRET | Runt-CBFb FRET | Hck Nef HTS
CC1(C)CC(=O)C2=C(C1)OC(=O)CC2c1cccs1 (centres undefined) | -4 | 4 | -1 | 1 | 18
Cc1cccc(CN2CCCC(C(=O)c3ccc4c5c(cccc35)CC4)C2)n1 (centres undefined) | -9 | -4 | 2 | -2 | 154*
O=[N+]([O-])c1ccc(/C=N/n2cn[nH]c2=S)cc1 | -21 | 2 | 3 | 8 | 105*
Oc1nc(Nc2ccccc2)sc1/C=C1\C=Nc2ccccc21 | -14 | 21* | -3 | -8 | 17
COc1cc(Nc2nc(-c3ccccc3)c3cc(C)ccc3n2)cc(OC)c1OC | -18 | 1 | -13 | -7 | 0
COc1ccccc1N1CCN(C(=O)c2oc3c(c2C)C(=O)CC(C)(C)C3)CC1 | / | 0 | / | / | /
Cc1nc(Cl)c2c(n1)NC1=C(O2)C(=O)CCC1 | -8 | -2 | 73* | -44 | -7
CCCCc1nnc(NC(=O)C2CC(=O)N(Cc3ccccc3)C2)s1 (centres undefined) | / | -1 | / | / | /
Cc1ccc(C(=O)N2CCCN(c3nc4cc5c(cc4cc3C#N)OCO5)CC2)cc1 | / | 113* | / | / | /
N#Cc1cc2c(=O)n3ccccc3nc2n(-c2ccccc2Cl)c1=O | -11 | 136* | 90* | 3 | +
O=C(Nc1cccc(NC(=O)c2ccco2)c1)c1ccc([N+](=O)[O-])cc1 | -1 | 75* | -2 | 0 | 5
CCCCCCCCCCCC(=O)N1CC(=O)NC(=O)C1 | 7 | 1 | -4 | -7 | -13
Cc1ccc(CNC(=O)Cn2cc(C(F)(F)F)ccc2=O)cc1 | 10 | 0 | 1 | -3 | 8
NNc1nc(Nc2ccccc2)nc(Nc2ccccc2)n1 | 1 | -3 | 2 | 3 | 0
CCOc1ccc(NC2=CC(=O)CC(c3ccco3)C2)cc1 (centres undefined) | -7 | 5 | 1 | 3 | 18
O=C(O)c1ccc(-c2ccc(/C=C3\NC(=O)N(Cc4ccc(Cl)cc4)C3=O)o2)cc1 | -9 | / | 84* | 98* | 18
Cc1ccc(C2=NN=C(NC(=O)CSc3nncn3C)SC2)cc1 | -20 | -1 | 61* | 49 | 19
N=c1c(S(=O)(=O)c2ccc(Cl)cc2)cc2c(=O)n3ccccc3nc2n1Cc1ccco1 | / | 96* | / | / | /
CN1CCc2c(sc(NC(=O)C3CCCN3S(=O)(=O)c3ccc(Cl)s3)c2C(N)=O)C1 (centres undefined) | / | 164* | / | / | /
CCC(=O)N1CC2(C)CN(C(=O)CC)CC(C)(C1)C2 | 3 | 17* | 3 | -1 | 3
CSc1ccc(Cl)c(C(=O)NNC(=O)c2csc(N3CCOCC3)n2)c1 | / | 9 | / | / | /
Cc1ccc(-c2nc3cnccn3c2Nc2c(C)cccc2C)o1 | -14 | 47* | -47 | -3 | 4
CCN1/C(=C/C=C/C=C/c2sc3ccccc3[n+]2CC)Sc2ccccc21 | -5 | 0 | 20 | 17 | -23
COc1ccc(C2C3=C(CC(C)(C)CC3=O)Nc3cc4c(cc32)OCO4)cc1 (centres undefined) | -15 | -3 | -1 | 0 | 5
CC(C)(C)Nc1c2ccccc2nc2ccccc12 | / | 28* | / | / | /
c1ccc2c(NCCc3c[nH]c4ccccc34)c3ccccc3nc2c1 | / | 91* | / | / | /
